# Screens from PubChem.
# Sampled rows, rich in hits. Any-hit rate of the full collection: about 9.6%.
# MT stabilizer = microtubule stabilizers in HeLa cells, primary screen, imaging, high-content imaging. % tubulin-high responders, % at 10 µM. HeLa tubulin immunostaining HCS, 24 h; share of cells brighter than vehicle mean+2SD. 200,000 compounds, 0.83% hits. AID 2205, 2009;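 active means plate Z-score above 3 for both tubulin-high and condensed-nucleus cell shares, with cell loss under 80%, at 10 µM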;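 further: anti alpha tubulin signal scored within the nucleus-defined area of each cell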
# Ba/F3 V617F tox = reduced viability of JAK2V617F-dependent Ba/F3 cells, primary screen, JAK2V617F inhibitor project, cell-based, Ba/F3 EpoR-JAK2V617F, luminescence; 220,000 compounds, 1.1% hits; inhibition, % at 5.6 µM; ATP luminescence; AID 1446, 2008;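 active means inhibition above the campaign mean plus 3 SD over all tested compounds, cut at about 24% in these data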;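 further: cytokine-independent growth of Ba/F3 cells driven by EpoR plus mutant JAK2; 0% = DMSO-treated cells and 100% = JAK inhibitor I control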
# BaF3 tox = parental Ba/F3 cell viability inhibition, counter-screen for JAK2V617F inhibitor project, murine pro-B, CellTiter-Glo luminescence. CellTiter-Glo ATP luminescence. inhibition, % at 5.6 µM. 220,000 compounds, 1.1% hits. AID 1486, 2009;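 active means inhibition above a per-campaign cutoff, the mean inhibition of all tested compounds plus 3 SD, cut at about 27% in these data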;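 further: 0% = DMSO wells and 100% = JAK Inhibitor I control wells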
# bCat nuc transl = modulators of beta-catenin nuclear translocation, primary screen, imaging, HeLa cells, immunofluorescence, high-content. nuclear translocation activity, % at 5 µM. 190,000 compounds, 0.3% hits. AID 1665, 2009;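 active means nuclear translocation activity above 50% at 5 µM, with a well cell count of 50 or more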;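 further: per-cell ratio of nuclear to cytoplasmic median beta-catenin stain intensity; plate controls were DMSO negative control for no effect and GSK-3 inhibitor IX positive control for full effect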
#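 Read-out: Nuclear/cytoplasmic beta-catenin signal ratio, % activation | Assay system: Human HeLa cell line | Times: 24 h compound exposure at 37°C, 5% CO2 | Signal: Fluorescence imaging of beta-catenin antibody stain plus DAPI | Dosing: 5 µM primary, 0.02–20 µM confirmation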
# L major viab = Leishmania major promastigote growth inhibition, primary screen; Leishmania major promastigotes, resazurin fluorescence viability; inhibition, % at 10 µM; 200,000 compounds, 9% hits; AID 1063, 2008; in the data active means inhibition above about 50%;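 further: promastigotes grown with compound for 44 hours at 28 °C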
# APP transl inh = inhibitors of APP translation via 5'UTR reporter, primary screen, APP 5'UTR luciferase, SH-SY5Y cells. AID 1285, 2008. SH-SY5Y APP 5'UTR-luciferase reporter, luminescence. 190,000 compounds, 0.82% hits. inhibition, % at 2 µM;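 active means inhibition above a set limit, derived from the sample mean plus 3 SD, cut at about 45% in these data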
# L major 1uM = Leishmania major promastigote growth inhibition, confirmation, 1 µM repeat of primary hits. inhibition, % at 1 µM. L. major promastigote growth, resazurin fluorescence, 48 h. 1,100 compounds, 13% hits. shares compounds with L major viab. AID 1258, 2008;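 active means inhibition above about 50% in both repeat tests, limit read from the data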
# The depositor's hits bear a star; ? = inconclusive; / = no result shown; ! = not active in a repeat.
SMILES,MT stabilizer,Ba/F3 V617F tox,BaF3 tox,bCat nuc transl,L major viab,APP transl inh,L major 1uM
Cc1onc(-c2ccccc2)c1NC(=O)N(CCC#N)Cc1cccs1,/,-1,-3,0,/,/,/
CCCOc1ccc(N)cc1N,6,-3,2,-2,74*,-2,-14
CNc1nc(C23CC4CC(CC(C4)C2)C3)cs1,3,2,6,0,13,-22,/
Cc1cccc(C)c1-n1cccc1/C=C1/C(=N)N2C(=NC1=O)SN=C2S(C)(=O)=O,3,4,2,-1,-5,-2,/
O=C(Cn1nc(C(F)(F)F)c2c1CCC2)NCc1ccc(Cl)cc1,3,-3,6,0,23,-8,/
CC(=O)c1ccc(C(=O)N2CCC(CO)(Cc3cccc(C(F)(F)F)c3)CC2)cc1,4,3,5,-2,7,-7,/
CC(C)CCN(C)c1ccc(/C=N/n2cnnc2)cc1,1,-2,2,-1,82*,16,-1
O=C(C1CCC(CNc2nc(=S)[nH]c3ccccc23)CC1)N1CCN(c2ccccn2)CC1 (configuration not stated),6,5,3,-2,99*,1,39
O=c1cc(C(F)(F)F)nc(-c2ccccc2OC(F)(F)F)[nH]1,/,0,-4,-2,/,/,/
Cc1sc2ncnc(Nc3ccccc3)c2c1C,2,2,7,1,3,/,/
N#C/C(=C\c1cn(CCOc2ccccc2)c2ccccc12)C(=O)NCc1cccs1,5,-4,0,2,55*,-7,-13
C=CCNC(=O)c1ccc(S(=O)(=O)CC)c(Cl)c1Cl,4,-1,4,0,-3,-3,/
COc1ccc(S(=O)(=O)Nc2ccc(C)cc2)cc1N(C)S(=O)(=O)c1ccc(Cl)cc1,4,-3,0,-1,99*,-1,-14
O=C(O)CC1S/C(=N/N=C/C=C/c2ccccc2)NC1=O (configuration not stated),3,3,97*!,-1,53*!,3,-12
CCSC1=N/C(=C\c2ccc(C)s2)C(=O)S1,2,2,3,-1,83*,-10,-16
CCN(CC)CCC(C)OC(=O)c1ccc(O)cc1O (configuration not stated),2,-1,-1,0,40,9,/
C=CCOc1nc(N2CCCC2)nc(N2CCCC2)n1,1,-1,0,/,96*,0,-9
Cn1c(=O)c2nc(-c3ccc(Cl)cc3Cl)oc2c2ccccc21,5,-4,0,-1,-7,-40,/
CC1=CC(C)C2(COC(c3ccc[n+](C)c3)OC2)C(C)C1 (configuration not stated),2,65*,72*,-2,100*,-2,-1
CC(C)CCC(C)N=Cc1c(O)n(Cc2ccccc2)c(=O)c2ccccc12 (configuration not stated),3,-4,2,-3,62*,-12,-2
CC(=O)Nc1ccc(C2=NN(c3ccccc3)C(c3cccs3)C2)cc1 (configuration not stated),9,3,6,8,66*,26,-5
CCC(C)n1c(=S)[nH]c2c(sc3ccc([N+](=O)[O-])cc32)c1=O (configuration not stated),4,6,10,-6,7,2,/
Cc1ccc(S(=O)(=O)/N=C(\CCl)N2CCOCC2)cc1,4,2,-1,6,87*,3,49
CCCN(CCC)c1nc2ccccc2n2c(C)nnc12,4,1,3,0,82*,-6,-9
COc1cc(C(c2c(C)[nH][nH]c2=O)c2c(C)[nH][nH]c2=O)cc([N+](=O)[O-])c1O,2,-1,3,-1,0,-29,/
SMILES,MT stabilizer,Ba/F3 V617F tox,BaF3 tox,bCat nuc transl,L major viab,APP transl inh,L major 1uM
CCOc1ccc2cc(C#N)c(SCC(=O)N3CCOCC3)nc2c1,3,4,6,-1,18,-110,/
OCCC1CN(Cc2cccc(C(F)(F)F)c2)CCN1Cc1ccccc1 (configuration not stated),3,-1,3,-2,80*,-4,?
CCC(/C=C1\Sc2ccc(OC)cc2N1CCO)=C\c1sc2ccc(OC)cc2[n+]1CCO,71,3,7,/,100*,7,100*
COc1cc([N+](=O)[O-])ccc1NC(=O)COC(=O)c1ccc(NC(N)=O)cc1,/,-3,0,0,/,/,/
COc1cc2c3nnc(-c4ccc(F)cc4)c-3cn(Cc3ccc(F)cc3)c2cc1OC,5,0,9,/,97*,-7,-17
O=C(Nc1ccc(Cl)cc1)Nc1ccc2c(c1)N1CCN=C1S2,3,-5,1,1,100*,-2,1
Nc1c(-c2ccccc2)c(CN2CCOCC2)nn1-c1ccc(C(=O)O)cc1,3,2,1,/,66*,2,-6
CCn1c2ccccc2c2nn(C)c(=N)nc21,3,-2,4,0,96*,8,30
FC(F)(F)c1nc(-c2ccncc2)ncc1-c1nnnn1-c1ccccc1,1,-1,8,2,61*,4,11
COc1ccc(-[n+]2c(C)cc(/C=C3\Sc4ccccc4N3C)cc2C)cc1,24,101*,97*,12,101*,83*,101*
Cc1ccc(NC(=O)c2ccc(Br)o2)cc1S(=O)(=O)N(C)C,3,3,4,-2,60*,-37,-3
CC(C)(C)c1ccc(C(=O)N2CCC(=O)N(C(COCc3ccccc3)Cc3ccccc3)CC2)cc1 (configuration not stated),5,-3,3,/,52*,-9,-22
O=C(Nc1ccccc1-c1nc2ccccc2s1)c1cccnc1,4,0,1,2,95*,9,6
CN1CCN(CCOc2cccc(Cl)c2)CC1,3,5,7,0,10,-14,/
O=C1c2ccccc2CCCC12N=NCC2c1cccc2ccccc12 (configuration not stated),2,-1,2,0,53*,-9,7
CCOc1ccc(-n2nnnc2-c2nc3ccccc3s2)cc1,3,0,5,0,-3,-123,/
CCCOC(=O)C(C)Sc1n[nH]c(=O)[nH]c1=O (configuration not stated),5,0,0,-2,1,13,/
COC(=O)c1sc(C(F)(F)F)c(-c2ccccc2)c1S(=O)(=O)N1CCCC1,/,-2,3,0,/,/,/
Cc1nn(-c2ccccc2)c2c1C(c1ccccc1)C(C#N)=C(N)O2 (configuration not stated),6,-2,4,-1,3,-26,/
CCCCOc1ccc(C(O)(CCC)CCN2CCOCC2)cc1 (configuration not stated),2,0,3,6,3,7,/
CN(C)S(=O)(=O)Nc1cc(F)cc(F)c1,3,-1,2,0,-3,1,/
Cc1[nH]c2c(Br)cccc2c1[C@H]1[C@@H](CC#N)C1(C)C,5,-1,2,5,99*,5,4
